The text below walks through data of article PMC3431585 (Channels, 2012).

The target of experiment [1] is T1, homomeric human CNGA3 channels (Homo sapiens, UniProt Q16281).
T1 sequence (Q16281 1-694): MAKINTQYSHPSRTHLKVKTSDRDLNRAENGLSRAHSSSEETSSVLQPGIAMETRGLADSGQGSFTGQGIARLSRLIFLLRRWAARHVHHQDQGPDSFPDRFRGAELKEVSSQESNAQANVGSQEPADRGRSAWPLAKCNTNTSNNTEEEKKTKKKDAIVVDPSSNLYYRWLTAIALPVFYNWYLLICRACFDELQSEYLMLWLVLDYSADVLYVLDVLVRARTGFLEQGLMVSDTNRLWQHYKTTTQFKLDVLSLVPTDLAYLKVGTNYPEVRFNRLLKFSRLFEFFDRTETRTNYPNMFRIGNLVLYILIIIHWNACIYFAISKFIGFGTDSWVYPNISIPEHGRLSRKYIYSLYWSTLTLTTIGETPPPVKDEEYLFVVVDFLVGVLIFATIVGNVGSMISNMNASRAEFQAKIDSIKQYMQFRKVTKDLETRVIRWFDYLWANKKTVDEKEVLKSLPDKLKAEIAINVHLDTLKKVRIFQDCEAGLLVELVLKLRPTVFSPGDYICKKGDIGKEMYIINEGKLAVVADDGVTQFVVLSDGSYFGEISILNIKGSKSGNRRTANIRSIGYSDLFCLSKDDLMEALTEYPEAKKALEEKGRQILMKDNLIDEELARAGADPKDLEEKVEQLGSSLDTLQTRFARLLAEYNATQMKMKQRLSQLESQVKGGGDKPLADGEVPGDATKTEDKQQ
The class given is biochemical. The following applies: for IMAX cAMP (Hill fit): normalized to maximum cGMP current; for EC50: read-out: K1/2 cGMP (Hill fit); for gating effect (increase in cGMP apparent affinity) compared with MMP9: within 40 min of exposure, MMP2 10 nM, trypsin 10 nM, collagenase 100 nM.

Another experiment has as its target T2, homomeric CNGA1 channels (Bos taurus, UniProt Q00194).
T2 sequence (Q00194 1-690): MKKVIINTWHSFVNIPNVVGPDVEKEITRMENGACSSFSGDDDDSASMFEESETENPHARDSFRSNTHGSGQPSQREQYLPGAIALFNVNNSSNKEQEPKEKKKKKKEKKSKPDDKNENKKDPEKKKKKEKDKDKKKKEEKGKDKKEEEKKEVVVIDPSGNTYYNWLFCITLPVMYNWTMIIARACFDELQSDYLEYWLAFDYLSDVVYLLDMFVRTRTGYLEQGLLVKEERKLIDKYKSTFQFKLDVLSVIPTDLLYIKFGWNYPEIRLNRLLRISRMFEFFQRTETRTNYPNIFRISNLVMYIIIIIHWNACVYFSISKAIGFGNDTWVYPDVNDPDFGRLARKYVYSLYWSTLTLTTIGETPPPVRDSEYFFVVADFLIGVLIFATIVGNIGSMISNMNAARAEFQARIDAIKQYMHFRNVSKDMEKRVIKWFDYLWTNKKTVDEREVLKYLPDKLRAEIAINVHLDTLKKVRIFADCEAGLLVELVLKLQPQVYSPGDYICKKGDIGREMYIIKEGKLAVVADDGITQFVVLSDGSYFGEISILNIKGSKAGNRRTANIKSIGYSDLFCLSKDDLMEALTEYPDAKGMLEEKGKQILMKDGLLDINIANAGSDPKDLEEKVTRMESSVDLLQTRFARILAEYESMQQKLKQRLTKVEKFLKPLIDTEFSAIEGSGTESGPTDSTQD
The experiment is described as follows: Inside-out patch-clamp of oocyte patches expressing rod homomeric CNGA1 channels. The class given is biochemical, bovine.

The target in experiment [2] is T3, heteromeric CNGA3 + CNGB3 channels (Homo sapiens, UniProt Q16281+Q9NQW8).
T3 sequence (Q16281 1-694): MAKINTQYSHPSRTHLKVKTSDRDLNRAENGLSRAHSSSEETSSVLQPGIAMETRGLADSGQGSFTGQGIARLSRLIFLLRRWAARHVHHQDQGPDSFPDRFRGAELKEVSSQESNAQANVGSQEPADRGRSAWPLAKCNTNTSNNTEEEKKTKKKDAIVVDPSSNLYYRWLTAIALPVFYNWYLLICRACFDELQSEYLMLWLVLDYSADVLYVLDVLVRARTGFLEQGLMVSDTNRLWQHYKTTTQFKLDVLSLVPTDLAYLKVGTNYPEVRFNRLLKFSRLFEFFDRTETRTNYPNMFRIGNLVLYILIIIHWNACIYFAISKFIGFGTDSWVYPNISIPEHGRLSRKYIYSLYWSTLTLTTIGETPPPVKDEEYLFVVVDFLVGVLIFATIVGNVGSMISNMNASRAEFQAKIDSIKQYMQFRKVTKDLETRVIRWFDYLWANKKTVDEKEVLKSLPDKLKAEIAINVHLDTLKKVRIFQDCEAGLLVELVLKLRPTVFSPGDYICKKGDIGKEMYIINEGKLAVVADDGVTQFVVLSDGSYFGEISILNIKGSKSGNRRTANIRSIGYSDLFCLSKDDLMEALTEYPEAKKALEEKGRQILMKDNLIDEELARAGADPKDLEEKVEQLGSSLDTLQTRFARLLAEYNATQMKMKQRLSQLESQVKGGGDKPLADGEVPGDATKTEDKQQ
T3 sequence (Q9NQW8 1-809): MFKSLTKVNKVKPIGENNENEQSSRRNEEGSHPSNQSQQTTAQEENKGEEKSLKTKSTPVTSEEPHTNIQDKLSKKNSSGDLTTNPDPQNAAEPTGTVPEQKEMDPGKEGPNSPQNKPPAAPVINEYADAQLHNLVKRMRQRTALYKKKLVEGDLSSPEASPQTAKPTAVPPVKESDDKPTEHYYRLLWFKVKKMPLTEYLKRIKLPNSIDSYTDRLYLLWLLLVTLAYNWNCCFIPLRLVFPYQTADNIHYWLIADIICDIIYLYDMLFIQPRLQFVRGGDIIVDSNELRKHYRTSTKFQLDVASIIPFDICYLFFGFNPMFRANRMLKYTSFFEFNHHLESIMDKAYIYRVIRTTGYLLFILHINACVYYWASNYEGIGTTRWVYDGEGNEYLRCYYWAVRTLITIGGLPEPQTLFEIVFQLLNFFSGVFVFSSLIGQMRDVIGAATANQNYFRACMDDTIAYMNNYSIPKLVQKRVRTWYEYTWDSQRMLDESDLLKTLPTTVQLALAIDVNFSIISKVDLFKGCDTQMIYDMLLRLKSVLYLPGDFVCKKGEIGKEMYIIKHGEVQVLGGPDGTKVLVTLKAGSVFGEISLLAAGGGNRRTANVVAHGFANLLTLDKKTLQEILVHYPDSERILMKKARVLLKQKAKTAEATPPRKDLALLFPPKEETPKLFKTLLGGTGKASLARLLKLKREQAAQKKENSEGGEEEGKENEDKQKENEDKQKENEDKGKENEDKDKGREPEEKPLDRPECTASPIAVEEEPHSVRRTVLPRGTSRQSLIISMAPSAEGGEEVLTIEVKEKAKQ
Type of experiment: biochemical.

The target of experiment [3] is native rod photoreceptor CNG channels. As to the kind of experiment: Inside-out patches excised from Xenopus rod outer segments. The class given is biochemical, Xenopus laevis. Put shortly:
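Retinas dissected from Xenopus laevis into frog Ringer's (pH 7.6), and rod outer segments freed by gentle agitation. Inside-out patches (pipettes 3–6 MΩ) at 20–23°C, with 130 mM NaCl, 0.2 mM EDTA, 3 mM HEPES (pH 7.2) solutions.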

In experiment [4] the target is heteromeric CNGA1 + CNGB1 channels (UniProt Q00194+Q14028). The class given is biochemical, bovine CNGA1, human CNGB1. The following applies: for EC50: read-out: K1/2 cGMP (Hill fit).
heteromeric CNGA1 + CNGB1 channels, sequence (Q14028 whole entry, one chain of several): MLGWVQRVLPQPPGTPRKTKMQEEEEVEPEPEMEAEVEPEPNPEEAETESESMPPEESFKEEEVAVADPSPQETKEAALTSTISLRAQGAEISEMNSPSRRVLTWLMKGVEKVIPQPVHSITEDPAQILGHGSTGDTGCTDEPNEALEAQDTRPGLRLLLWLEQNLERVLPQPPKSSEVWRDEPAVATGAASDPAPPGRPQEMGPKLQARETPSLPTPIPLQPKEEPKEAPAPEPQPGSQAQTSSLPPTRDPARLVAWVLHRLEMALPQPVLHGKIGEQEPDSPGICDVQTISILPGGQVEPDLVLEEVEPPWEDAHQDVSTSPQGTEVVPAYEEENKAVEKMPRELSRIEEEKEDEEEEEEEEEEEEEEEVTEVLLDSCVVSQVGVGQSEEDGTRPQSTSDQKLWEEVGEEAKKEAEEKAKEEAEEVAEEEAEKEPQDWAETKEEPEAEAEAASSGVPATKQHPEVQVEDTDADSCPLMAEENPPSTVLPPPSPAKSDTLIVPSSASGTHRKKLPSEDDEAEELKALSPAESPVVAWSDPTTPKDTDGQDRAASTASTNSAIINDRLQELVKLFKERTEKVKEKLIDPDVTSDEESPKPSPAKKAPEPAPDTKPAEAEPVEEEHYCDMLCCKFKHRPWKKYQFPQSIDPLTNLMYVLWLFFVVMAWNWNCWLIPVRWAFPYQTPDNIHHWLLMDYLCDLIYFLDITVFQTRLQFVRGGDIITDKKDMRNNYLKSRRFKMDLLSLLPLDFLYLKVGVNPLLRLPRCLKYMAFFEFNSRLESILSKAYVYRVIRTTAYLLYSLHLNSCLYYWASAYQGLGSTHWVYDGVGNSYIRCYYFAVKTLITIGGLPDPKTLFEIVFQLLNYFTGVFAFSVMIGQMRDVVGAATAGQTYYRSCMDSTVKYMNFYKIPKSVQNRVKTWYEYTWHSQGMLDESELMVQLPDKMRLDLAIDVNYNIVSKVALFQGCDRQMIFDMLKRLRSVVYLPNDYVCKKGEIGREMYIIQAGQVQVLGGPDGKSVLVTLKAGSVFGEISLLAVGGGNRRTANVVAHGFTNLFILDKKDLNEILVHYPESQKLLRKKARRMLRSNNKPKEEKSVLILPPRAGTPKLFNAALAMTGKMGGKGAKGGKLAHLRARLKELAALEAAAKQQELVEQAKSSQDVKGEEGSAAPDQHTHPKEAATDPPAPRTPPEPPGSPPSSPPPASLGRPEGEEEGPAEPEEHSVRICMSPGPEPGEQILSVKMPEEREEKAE
The mark [5] stands for this setting: representative control patch, t0 (Fig 1F).
The mark [6] stands for this setting: representative control patch, t80 (Fig 1F).
[7] abbreviates: representative control patch, t40 (Fig 4B).
[8] abbreviates: representative control patch, t60 (Fig 1B).
[9] abbreviates: representative control patch, t0 (Fig 9C).
[10] abbreviates: representative control patch, t40 (Fig 9C).

Where two headings read alike, the source gives them in different places.

For `Nc1ncnc2c1ncn2[C@@H]1O[C@@H]2COP(=O)(O)O[C@H]2[C@H]1O` [cAMP, cyclic adenosine monophosphate], the “efficacy of cAMP, IcAMP/IMAX” value in experiment [1] (control patches, 60 min, n = 6) was determined as 0.15 ± 0.05. Besides, in experiment [1] (setting [5]), the “nH cAMP (Hill fit)” value amounted to 1.1 and the “IMAX cAMP (Hill fit)” value is 0.29. Moreover, in experiment [1] (setting [6]), the “nH cAMP (Hill fit)” value is listed as 1.0 and the “IMAX cAMP (Hill fit)” value was 0.14.

Regarding `Nc1nc2c(ncn2[C@@H]2O[C@@H]3COP(=O)(O)O[C@H]3[C@H]2O)c(=O)[nH]1` [cGMP, cyclic guanosine monophosphate], the “equilibrium constant for the allosteric transition (L)” value at homomeric CNGA1 channels (A1 control, cGMP, 40 min post excision (Fig 10B)) was found to be 40; in experiment [1] (A3 control, cGMP, 80 min post excision, allosteric model fit (Fig 10A)), 180; in experiment [4] (A1+B1 control, cGMP, 40 min post excision (Fig 10B)) it was 20. Also, the “nH cGMP (Hill fit)” value at homomeric CNGA1 channels (representative control patch, t0 (Fig 9A)) was 2.2; on homomeric CNGA1 channels (representative control patch, t40 (Fig 9A)), 2.2; in experiment [2] (representative control patch, t0 (Fig 8A)), 2.1; in experiment [2] (representative control patch, t80 (Fig 8A)), 1.9; in experiment [3] (representative control patch, t0 (Fig 11A)), 2.6; in experiment [3] (representative control patch, t25 (Fig 11A)), 2.6. Further, the “nH cGMP (Hill fit)” value in experiment [1] (representative control patch, t0 (Fig 1B)) is listed as 2.9; in experiment [1] (setting [7]), 2.3; in experiment [1] (setting [8]), 2.1; in experiment [4] (setting [9]), 2.3; in experiment [4] (setting [10]), 2.4. The “IMAX cGMP (Hill fit)” value amounted to 1.0 at homomeric CNGA1 channels (representative control patch, t0 (Fig 9A), normalized to maximum t0 cGMP current); 1.0 in experiment [2] (representative control patch, t0 (Fig 8A), normalized to maximum t0 cGMP current); 1.0 in experiment [1] (representative control patch, t0 (Fig 1B), normalized to maximum t0 cGMP current); 1.0 in experiment [4] (representative control patch, t0 (Fig 9C), normalized to maximum t0 cGMP current). Besides, in experiment [2] (control, 80 min, n = 4-6), the “2 μM cGMP current, I2μM/IMAX” value is 0.03 ± 0.006. The EC50 amounted to 16.4 µM in experiment [2] (read-out: K1/2,GMP, time-matched control, 80 min, n = 4-6); 15.7 µM in experiment [2] (read-out: K1/2 cGMP (Hill fit), representative control patch, t0 (Fig 8A)); 16.5 µM in experiment [2] (read-out: K1/2 cGMP (Hill fit), representative control patch, t80 (Fig 8A)); 19.3 µM in experiment [3] (read-out: K1/2 cGMP (Hill fit), representative control patch, t0 (Fig 11A)); 28.1 µM in experiment [3] (read-out: K1/2 cGMP (Hill fit), representative control patch, t25 (Fig 11A)); 23.5 ± 2.1 µM in experiment [3] (read-out: initial K1/2 cGMP, native CNG channels, initial value). The EC50 in experiment [1] (setting [7]) is 8 µM; in experiment [1] (setting [8]), 10.3 µM; in experiment [4] (setting [9]), 59.4 µM; in experiment [4] (setting [10]) it was 55.6 µM. The “Hill slope nH, cGMP” value in experiment [1] (control patches, 60 min, n = 6) worked out at 2.2 ± 0.2.

As to `CCCCNc1ccc(C(=O)OCCN(C)C)cc1` [tetracaine], the “effect on the increased persistent current after MMP9” value in experiment [2] (data not shown) is “inhibited”.

With collagenase, the “gating effect (increase in cGMP apparent affinity) compared with MMP9” value in experiment [1] is listed as “failed to produce similar gating effects”.

B1: MMP2: active human recombinant MMP2 (Calbiochem, PF023), closely related gelatinase/metalloproteinase (protein, UniProt P08253 110-660, looked up)
72 kDa type IV collagenase: YNFFPRKPKWDKNQITYRIIGYTPDLDPETVDDAFARAFQVWSDVTPLRFSRIHDGEADIMINFGRWEHGDGYPFDGKDGLLAHAFAPGTGVGGDSHFDDDELWTLGEGQVVRVKYGNADGEYCKFPFLFNGKEYNSCTDTGRSDGFLWCSTTYNFEKDGKYGFCPHEALFTMGGNAEGQPCKFPFRFQGTSYDSCTTEGRTDGYRWCGTTEDYDRDKKYGFCPETAMSTVGGNSEGAPCVFPFTFLGNKYESCTSAGRSDGKMWCATTANYDDDRKWGFCPDQGYSLFLVAAHEFGHAMGLEHSQDPGALMAPIYTYTKNFRLSQDDIKGIQELYGASPDIDLGTGPTPTLGPVTPEICKQDIVFDGIAQIRGEIFFFKDRFIWRTVTPRDKPMGPLLVATFWPELPEKIDAVYEAPQEEKAVFFAGNEYWIYSASTLERGYPKPLTSLGLPPDVQRVDAAFNWSKNKKTYIFAGDKFWRYNEVKKKMDPGFPKLIADAWNAIPDNLDAVVDLQGGGHSYFFKGAYYLKLENQSLKSVKFGSIKSDWLGC
As to B1, in experiment [1], the “gating effect (increase in cGMP apparent affinity) compared with MMP9” value is “indistinguishable from the effect produced by MMP9”.

B2: trypsin: extracellular serine protease, Trypsin-EDTA (Gibco, 25200) (protein, UniProt P00761 9-231, looked up)
Trypsin: IVGGYTCAANSIPYQVSLNSGSHFCGGSLINSQWVVSAAHCYKSRIQVRLGEHNIDVLEGNEQFINAAKIITHPNFNGNTLDNDIMLIKLSSPATLNSRVATVSLPRSCAAAGTECLISGWGNTKSSGSSYPSLLQCLKAPVLSDSSCKSSYPGQITGNMICVGFLEGGKDSCQGDSGGPVVCNGQLQGIVSWGYGCAQKNKPGVYTKVCNYVNWIQQTIAAN
modifications: EDTA
With B2, in experiment [1], the “gating effect (increase in cGMP apparent affinity) compared with MMP9” value is on record as “failed to produce similar gating effects”.
